# Source: ChEMBL document CHEMBL4346672, “Antimicrobial and KPC/AmpC inhibitory activity of functionalized benzosiloxaboroles” (Eur J Med Chem, 2019)
# The source made the active and inactive calls. The calls are words filed in the database; no cut-off is given here.
# How the values were obtained:
# [1] = test system: Candida albicans; assay: Antifungal activity against Candida albicans ATCC 90028 assessed as decrease in fungal cell growth at 0.78 to 12.5 mg/L incubated for 24 hrs by CLSI broth dilution method; type: functional; conditions: ATCC 90028, 24 h
# Method in brief: (§1)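 Yeast broth dilution in RPMI 1640 with 2% glucose, compounds in DMSO. Yeasts pre-grown on Sabouraud dextrose agar. Growth read after 35 °C, 24 h.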
# [2] = test system: Stenotrophomonas maltophilia; assay: Antibacterial activity against Stenotrophomonas maltophilia ATCC 13637 measured after 18 hrs by CLSI broth dilution method; type: functional; conditions: ATCC 13637, 18 h
# Method in brief: (§2)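 Broth MIC in Mueller-Hinton II broth following CLSI, compounds dissolved in DMSO. Strains subcultured twice on tryptic soy agar before testing. Growth read after 35 °C, 18 h.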
# [3] = test system: Burkholderia cepacia; assay: Antibacterial activity against Burkholderia cepacia ATCC 25416 assessed as diameter of zone inhibition measured after 18 hrs by CLSI disc diffusion method; type: functional
# Method in brief: (§3)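 Disc diffusion on Mueller-Hinton II agar. Compounds dissolved in DMSO. Strains stored at -80 °C and subcultured twice on tryptic soy agar before testing. Inhibition zones read after 35 °C, 18 h.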
# [4] = test system: Enterococcus faecium; assay: Antibacterial activity against Enterococcus faecium ATCC 6057 measured after 18 hrs by CLSI broth dilution method; type: functional; conditions: ATCC 6057, 18 h; method in brief: as §2
# [5] = test system: Candida parapsilosis; assay: Antifungal activity against Candida parapsilosis ATCC 22019 assessed as decrease in fungal cell growth at 0.78 to 12.5 mg/L incubated for 24 hrs by CLSI broth dilution method; type: functional; conditions: Lodderomyces parapsilosis, ATCC 22019, 24 h; method in brief: as §1
# [6] = Dissociation constant, pKa1 of compound in 0.1 M NaOH by potentiometric analysis; type: physicochemical
# [7] = test system: Pichia kudriavzevii; assay: Antifungal activity against Candida krusei ATCC 6258 assessed as decrease in fungal cell growth at 0.78 to 12.5 mg/L incubated for 24 hrs by CLSI broth dilution method; type: functional; conditions: ATCC 6258, 24 h; method in brief: as §1
# [8] = test system: Candida tropicalis; assay: Antifungal activity against Candida tropicalis IBA 171 assessed as decrease in fungal cell growth at 0.78 to 12.5 mg/L incubated for 24 hrs by CLSI broth dilution method; type: functional; conditions: IBA 171, 24 h; method in brief: as §1
# [9] = test system: Bordetella bronchiseptica; assay: Antibacterial activity against Bordetella bronchiseptica ATCC 4617 measured after 18 hrs by CLSI broth dilution method; type: functional; conditions: ATCC 4617, 18 h; method in brief: as §2
# [10] = test system: Proteus mirabilis; assay: Antibacterial activity against Proteus mirabilis ATCC 12453 assessed as diameter of zone inhibition measured after 18 hrs by CLSI disc diffusion method; type: functional; method in brief: as §3
# [11] = test system: Bacillus subtilis; assay: Antibacterial activity against Bacillus subtilis ATCC 6633 assessed as diameter of zone inhibition measured after 18 hrs by CLSI disc diffusion method; type: functional; method in brief: as §3
# [12] = test system: Enterococcus faecalis; assay: Antibacterial activity against Enterococcus faecalis ATCC 29212 measured after 18 hrs by CLSI broth dilution method; type: functional; conditions: ATCC 29212, 18 h; method in brief: as §2
# [13] = test system: Meyerozyma guilliermondii; assay: Antifungal activity against Candida guilliermondii IBA 155 assessed as decrease in fungal cell growth at 0.78 to 12.5 mg/L incubated for 24 hrs by CLSI broth dilution method; type: functional; conditions: IBA 155, 24 h; method in brief: as §1
# [14] = test system: Serratia marcescens; conditions: ATCC 13880
# [15] = test system: Enterococcus faecium; assay: Antibacterial activity against Enterococcus faecium ATCC 6057 assessed as diameter of zone inhibition measured after 18 hrs by CLSI disc diffusion method; type: functional; method in brief: as §3
# [16] = test system: Stenotrophomonas maltophilia; assay: Antibacterial activity against Stenotrophomonas maltophilia ATCC 13637 assessed as fold reduction of MIC in presence of efflux pump inhibitor PAbetaN incubated for 18 hrs by broth microdilution method; type: functional
# Method in brief: (§4)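 MICs determined with and without PAβN at 50 mg/L in Mueller-Hinton broth containing 1 mM MgSO₄. 2-fold serial dilutions per CLSI. Fold change taken from the paired MICs after 35 °C, 18 h.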
# [17] = test system: Pseudomonas aeruginosa; assay: Antibacterial activity against Pseudomonas aeruginosa ATCC 27853 measured after 18 hrs by CLSI broth dilution method; type: functional; conditions: ATCC 27853, 18 h; method in brief: as §2
# [18] = test system: Acinetobacter baumannii; assay: Antibacterial activity against Acinetobacter baumannii ATCC 19606 measured after 18 hrs by CLSI broth dilution method; type: functional; conditions: ATCC 19606, 18 h; method in brief: as §2
# [19] = test system: Pseudomonas aeruginosa; assay: Antibacterial activity against Pseudomonas aeruginosa ATCC 27853 assessed as diameter of zone inhibition measured after 18 hrs by CLSI disc diffusion method; type: functional, organism-based; method in brief: as §3
# [20] = test system: Escherichia coli; assay: Antibacterial activity against Escherichia coli ATCC 25922 assessed as fold reduction of MIC in presence of efflux pump inhibitor PAbetaN incubated for 18 hrs by CLSI broth microdilution method; type: functional; method in brief: as §4
# [21] = test system: Acinetobacter baumannii; assay: Antibacterial activity against Acinetobacter baumannii ATCC 19606 assessed as diameter of zone inhibition measured after 18 hrs by CLSI disc diffusion method; type: functional; method in brief: as §3
# [22] = test system: Saccharomyces cerevisiae; assay: Antifungal activity against Saccharomyces cerevisiae ATCC 9763 assessed as decrease in fungal cell growth at 0.78 to 12.5 mg/L incubated for 24 hrs by CLSI broth dilution method; type: functional; conditions: ATCC 9763, 24 h
# Method in brief: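 Yeast strain subcultured on Sabouraud dextrose agar for 24–48 h at 30 °C before testing. Compounds dissolved in DMSO.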
# [23] = test system: Meyerozyma guilliermondii; assay: Antifungal activity against Candida guilliermondii IBA 155 assessed as diameter of zone inhibition incubated for 24 hrs by CLSI disc diffusion method; type: functional
# Method in brief: (§5)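 Yeast disc diffusion on Mueller-Hinton agar supplemented with 2% glucose and 0.5 mg/L methylene blue. Compounds in DMSO. Yeasts subcultured on Sabouraud dextrose agar before testing. Zones read after 35 °C, 24 h.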
# [24] = test system: Candida parapsilosis; assay: Antifungal activity against Candida parapsilosis ATCC 22019 assessed as diameter of zone inhibition incubated for 24 hrs by CLSI disc diffusion method; type: functional; method in brief: as §5
# [25] = test system: Proteus mirabilis; assay: Antibacterial activity against Proteus mirabilis ATCC 12453 measured after 18 hrs by CLSI broth dilution method; type: functional; conditions: ATCC 12453, 18 h; method in brief: as §2
# [26] = test system: Escherichia coli; assay: Antibacterial activity against Escherichia coli ATCC 25922 assessed as diameter of zone inhibition measured after 18 hrs by CLSI disc diffusion method; type: functional; method in brief: as §3
# [27] = test system: Klebsiella pneumoniae; assay: Antibacterial activity against Klebsiella pneumoniae ATCC 13883 measured after 18 hrs by CLSI broth dilution method; type: functional; conditions: ATCC 13883, 18 h; method in brief: as §2
# [28] = test system: Staphylococcus epidermidis; assay: Antibacterial activity against Staphylococcus epidermidis ATCC 12228 assessed as diameter of zone inhibition measured after 18 hrs by CLSI disc diffusion method; type: functional; method in brief: as §3
# [29] = test system: Candida albicans; assay: Antifungal activity against Candida albicans ATCC 90028 assessed as diameter of zone inhibition incubated for 24 hrs by CLSI disc diffusion method; type: functional; method in brief: as §5
# [30] = test system: Proteus mirabilis; assay: Antibacterial activity against Proteus mirabilis ATCC 12453 assessed as fold reduction of MIC in presence of efflux pump inhibitor PAbetaN incubated for 18 hrs by broth microdilution method; type: functional; method in brief: as §4
# [31] = test system: Staphylococcus aureus; assay: Antibacterial activity against Staphylococcus aureus ATCC 6538P measured after 18 hrs by CLSI broth dilution method; type: functional; method in brief: as §2
# [32] = test system: Bordetella bronchiseptica; assay: Antibacterial activity against Bordetella bronchiseptica ATCC 4617 assessed as diameter of zone inhibition measured after 18 hrs by CLSI disc diffusion method; type: functional; method in brief: as §3
# [33] = test system: Klebsiella pneumoniae; assay: Antibacterial activity against Klebsiella pneumoniae ATCC 13883 assessed as fold reduction of MIC in presence of efflux pump inhibitor PAbetaN incubated for 18 hrs by broth microdilution method; type: functional; method in brief: as §4
SMILES,MIC [1] [µg/mL],MIC [2] [µg/mL],diameter of the inhibition zone (DIZ) [3],MIC [4] [µg/mL],MIC [5] [µg/mL],pKa [6],MIC [7] [µg/mL],MIC [8] [µg/mL],MIC [9] [µg/mL],diameter of the inhibition zone (DIZ) [10],diameter of the inhibition zone (DIZ) [11] [mm],MIC [12] [µg/mL],MIC [13] [µg/mL],DIZ [14],diameter of the inhibition zone (DIZ) [15],fold change (FC) [16],MIC [17] [µg/mL],MIC [18] [µg/mL],diameter of the inhibition zone (DIZ) [19],fold change (FC) [20],also measured
C[Si]1(C)OB(O)c2cccc(F)c21,50,200,inactive,200,100,7.2,50,50,200,16 mm,28,200,12.5,inactive,12 mm,8,> 400,200,inactive,32,diameter of the inhibition zone (DIZ) [21]: 11 mm; MIC [22]: 6.25 µg/mL; diameter of the inhibition zone (DIZ) [23]: 30 mm; diameter of the inhibition zone (DIZ) [24]: 20 mm; MIC [25]: 200 µg/mL; diameter of the inhibition zone (DIZ) [26]: 17 mm; MIC [27]: > 400 µg/mL; diameter of the inhibition zone (DIZ) [28]: 39 mm; diameter of the inhibition zone (DIZ) [29]: 24 mm; fold change (FC) [30]: 2; MIC [31]: 50 µg/mL; diameter of the inhibition zone (DIZ) [32]: inactive; fold change (FC) [33]: 16
C[Si]1(C)OB(O)c2ccc(F)cc21,25,200,inactive,200,25,7.3,12.5,12.5,> 400,inactive,14,200,25,inactive,inactive,8,> 400,200,inactive,16,diameter of the inhibition zone (DIZ) [21]: inactive; MIC [22]: 1.56 µg/mL; diameter of the inhibition zone (DIZ) [23]: 15 mm; diameter of the inhibition zone (DIZ) [24]: 11 mm; MIC [25]: > 400 µg/mL; diameter of the inhibition zone (DIZ) [26]: inactive; MIC [27]: > 400 µg/mL; diameter of the inhibition zone (DIZ) [28]: 26 mm; diameter of the inhibition zone (DIZ) [29]: 13 mm; fold change (FC) [30]: 2; MIC [31]: 50 µg/mL; diameter of the inhibition zone (DIZ) [32]: inactive; fold change (FC) [33]: 8
C[Si]1(C)OB(O)c2ccccc21,100,> 200,inactive,200,25,7.9,25,25,> 200,inactive,14,> 200,25,inactive,inactive,8,> 200,> 200,inactive,4,diameter of the inhibition zone (DIZ) [21]: inactive; MIC [22]: 3.12 µg/mL; diameter of the inhibition zone (DIZ) [23]: 12 mm; diameter of the inhibition zone (DIZ) [24]: 11 mm; MIC [25]: > 200 µg/mL; diameter of the inhibition zone (DIZ) [26]: inactive; MIC [27]: > 200 µg/mL; diameter of the inhibition zone (DIZ) [28]: 28 mm; diameter of the inhibition zone (DIZ) [29]: inactive; fold change (FC) [30]: 0; MIC [31]: 200 µg/mL; diameter of the inhibition zone (DIZ) [32]: inactive; fold change (FC) [33]: 2
C[Si]1(C)OB(O)c2cc(C=O)cc(F)c21,400,> 400,inactive,200,400,5.6,> 400,200,> 400,inactive,22,400,> 400,inactive,inactive,8,> 400,> 400,inactive,16,diameter of the inhibition zone (DIZ) [21]: inactive; MIC [22]: 200 µg/mL; diameter of the inhibition zone (DIZ) [23]: inactive; diameter of the inhibition zone (DIZ) [24]: inactive; MIC [25]: > 400 µg/mL; diameter of the inhibition zone (DIZ) [26]: inactive; MIC [27]: > 400 µg/mL; diameter of the inhibition zone (DIZ) [28]: 31 mm; diameter of the inhibition zone (DIZ) [29]: inactive; fold change (FC) [30]: 4; MIC [31]: 25 µg/mL; diameter of the inhibition zone (DIZ) [32]: inactive; fold change (FC) [33]: 8
C[Si]1(C)OB(O)c2ccc(C(F)(F)F)cc21,50,400,inactive,25,100,6.6,200,25,400,inactive,47,50,200,inactive,14 mm,16,> 400,400,inactive,16,diameter of the inhibition zone (DIZ) [21]: 13 mm; MIC [22]: 200 µg/mL; diameter of the inhibition zone (DIZ) [23]: 16 mm; diameter of the inhibition zone (DIZ) [24]: 12 mm; MIC [25]: > 400 µg/mL; diameter of the inhibition zone (DIZ) [26]: inactive; MIC [27]: > 400 µg/mL; diameter of the inhibition zone (DIZ) [28]: 20 mm; diameter of the inhibition zone (DIZ) [29]: 14 mm; fold change (FC) [30]: 2; MIC [31]: 50 µg/mL; diameter of the inhibition zone (DIZ) [32]: inactive; fold change (FC) [33]: 16
